Measured values from ChEMBL document CHEMBL3272163, “Synthesis and antiinflammatory activity of some 2-substituted 4- and 7-benzoxazoleacetic and alpha-methylacetic acids” (J Med Chem, 1977).

Assays:
[1] = Dissociation constant, pKa of the compound in 75% EtOH; type: physicochemical
In short: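 pKa was determined in 75% EtOH, and values are reported to ±0.025.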

[2] = tested on: Rattus norvegicus; assay: Antiinflammatory activity in rat assessed as carrageenan-induced foot edema at 2 x 100 mg/kg, po relative to control; type: functional
In short: (§1)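 Rats were given carrageenan-induced foot edema by the Winter et al. method, modified as described in the paper's ref 1. Compound was dosed orally twice (dose × 2). The read-out was percent reduction of swelling relative to untreated controls, with significance given as p values.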

[3] = Toxicity in po dosed mouse; type: organism-based; settings: in vivo
In short: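 Approximate LD50 in mice after oral dosing, in mg/kg.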

[4] = Octanol-water partition coefficient, P of the compound
[5] = tested on: Rattus norvegicus; assay: Antiinflammatory activity in rat assessed as carrageenan-induced foot edema at 2 x 33 mg/kg, po relative to control; type: functional; in short: as §1
[6] = tested on: Rattus norvegicus; assay: Antiinflammatory activity in rat assessed as carrageenan-induced foot edema at 2 x 50 mg/kg, po relative to control; type: functional; in short: as §1

Cc1ccc(-c2nc3cccc(C(C)C(=O)O)c3o2)cc1 (configuration not stated)
pKa [1]: 6.2
Activity [2]: 10%
LD50 [3]: > 1600 mg/kg
P [4]: 8.94

C/C(=C1/SC(=S)NC1=O)c1cccc2oc(-c3ccccc3)nc12
Activity [2]: 9%
LD50 [3]: > 1600 mg/kg

CCCCC1C(=O)N(c2ccccc2)N(c2ccccc2)C1=O [PHENYLBUTAZONE]
Activity [5]: 52%
Activity [6]: 59%

O=C(O)Cc1cccc2oc(-c3ccc(Cl)cc3)nc12
pKa [1]: 6.1
Activity [2]: 8%
LD50 [3]: 600 mg/kg
P [4]: 9.28

CC(C(=O)O)c1cccc2oc(-c3ccccc3)nc12 (configuration not stated)
Activity [6]: 1%
P [4]: 6.93

O=C(O)Cc1cccc2oc(-c3ccccc3)nc12
pKa [1]: 6.3
Activity [2]: 28%
LD50 [3]: 400 mg/kg
P [4]: 1.03

CC(C(=O)O)c1cccc2nc(-c3ccccc3)oc12 (configuration not stated)
Activity [6]: 26%
pKa [1]: 6.2
Activity [2]: 44%
LD50 [3]: 1200 mg/kg
P [4]: 3.66

CC(C(=O)O)c1cccc2nc(-c3ccc(Cl)cc3)oc12 (configuration not stated)
pKa [1]: 6.25
Activity [2]: 16%
LD50 [3]: 1200 mg/kg

C[C@]12CCC(=O)C=C1CC[C@@H]1[C@@H]2[C@@H](O)C[C@@]2(C)[C@H]1CC[C@]2(O)C(=O)CO [HYDROCORTISONE]
Activity [6]: 33%
